Experimental data reported in ChEMBL document CHEMBL1125826, “Synthesis and biological activity of 5-amino- and 5-hydroxyquinolones, and the overwhelming influence of the remote N1-substituent in determining the structure-activity relationship” (1991).
Values after ≈ are worked out from the molar mass of the structure shown.

Columns and labels:
Type in all cases: functional
[1] = system: Bacteria; assay: MIC ratio measured as the mean MICs of gram-negative bacteria
Procedure, shortened: (§1)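 Geometric mean of the microtitration MICs (µg/mL) over the Gram-negative organisms, and separately over the Gram-positive organisms, of the 10-strain panel; individual MICs averaged from multiple experiments.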

[2] = system: Pseudomonas aeruginosa; assay: Antibacterial activity was determined against gram negative organism, Pseudomonas aeruginosa UI-18; settings: Pseudomonas aeruginosa; read-out: MIC
Procedure, shortened: (§2)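 MIC (µg/mL) by standard microtitration against a panel of 10 Gram-positive and Gram-negative organisms; values averaged from multiple experiments.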

[3] = system: Escherichia coli; assay: Antibacterial activity was determined against gram negative organism, Escherichia coli vogel; settings: Escherichia coli; read-out: MIC; procedure, shortened: as §2
[4] = system: Bacteria; assay: Antibacterial activity was determined against gram negative organism, Providencia rettgeri. M1771; settings: Bacteria; read-out: MIC; procedure, shortened: as §2
[5] = system: Klebsiella pneumoniae; assay: Antibacterial activity was determined against gram negative organism, Klebsiella pneumoniae MGH-2; settings: Klebsiella pneumoniae; read-out: MIC; procedure, shortened: as §2
[6] = system: Staphylococcus aureus; assay: Antibacterial activity was determined against gram positive organism, Staphylococcus aureus UC76; procedure, shortened: as §2
[7] = system: Streptococcus pneumoniae; assay: Antibacterial activity was determined against gram positive organism, Streptococcus pneumoniae SV-1; settings: Streptococcus pneumoniae; read-out: MIC; procedure, shortened: as §2
[8] = system: Bacteria; assay: MIC ratio measured as the mean MICs of gram-positive bacteria; procedure, shortened: as §1
[9] = system: Enterobacter cloacae; assay: Antibacterial activity was determined against gram negative organism, Enterobacter cloacae MA2646; settings: Enterobacter cloacae; read-out: MIC
[10] = system: Enterococcus faecalis; assay: Antibacterial activity was determined against gram positive organism, Streptococcus faecalis MGH-2; settings: Enterococcus faecalis; read-out: MIC; procedure, shortened: as §2
[11] = target: DNA gyrase (Escherichia coli) (UniProt P0AES6+P0AES4); assay: Minimum inhibitory concentration against Escherichia coli DNA-gyrase in supercoiling assay
[12] = system: Streptococcus pyogenes; assay: Antibacterial activity was determined against gram positive organism, Streptococcus pyogenes C203; settings: Streptococcus pyogenes; read-out: MIC; procedure, shortened: as §2
[13] = system: Staphylococcus aureus; assay: Antibacterial activity was determined against gram positive organism, Staphylococcus aureus H228; settings: Staphylococcus aureus; read-out: MIC; procedure, shortened: as §2
[14] = Staphylococcus aureus, read-out: MIC

| Structure (SMILES) | Geometric mean MIC over Gram-negative bacteria (µg/mL) [1] | MIC [2] | MIC [3] | MIC [4] | MIC [5] | MIC [6] | MIC [7] | Geometric mean MIC over Gram-positive bacteria (µg/mL) [8] | MIC [9] | MIC [10] | MIC [11] | MIC [12] | MIC [13] | MIC [6, 14] |
| --- | --- | --- | --- | --- | --- | --- | --- | --- | --- | --- | --- | --- | --- | --- |
| CCn1cc(C(=O)O)c(=O)c2cc(F)c(N3CCNCC3)c(Cl)c21 | 0.3 | 3.1 µg/mL (≈ 8.76 µM) | 0.1 µg/mL (≈ 0.283 µM) | 0.4 µg/mL (≈ 1.13 µM) | 0.2 µg/mL (≈ 0.565 µM) | 0.2 µg/mL (≈ 0.565 µM) | 3.1 µg/mL (≈ 8.76 µM) | 1.19 | 0.1 µg/mL (≈ 0.283 µM) | 3.1 µg/mL (≈ 8.76 µM) | 2.5 µg/mL (≈ 7.07 µM) | 3.1 µg/mL (≈ 8.76 µM) | 0.4 µg/mL (≈ 1.13 µM) | – |
| CCn1cc(C(=O)O)c(=O)c2cc(F)c(N3CCC(N)C3)c(Cl)c21 (stereo unspecified) | 0.13 | 0.8 µg/mL (≈ 2.26 µM) | 0.05 µg/mL (≈ 0.141 µM) | 0.2 µg/mL (≈ 0.565 µM) | 0.1 µg/mL (≈ 0.283 µM) | 0.1 µg/mL (≈ 0.283 µM) | 0.4 µg/mL (≈ 1.13 µM) | 0.3 | 0.05 µg/mL (≈ 0.141 µM) | 0.4 µg/mL (≈ 1.13 µM) | 2.5 µg/mL (≈ 7.07 µM) | 0.4 µg/mL (≈ 1.13 µM) | 0.4 µg/mL (≈ 1.13 µM) | – |
| CCn1cc(C(=O)O)c(=O)c2cc(F)c(N3CCC(N)C3)cc21 (stereo unspecified) | 0.13 | 0.8 µg/mL (≈ 2.51 µM) | 0.1 µg/mL (≈ 0.313 µM) | 0.2 µg/mL (≈ 0.626 µM) | 0.2 µg/mL (≈ 0.626 µM) | 0.1 µg/mL (≈ 0.313 µM) | 0.4 µg/mL (≈ 1.25 µM) | 0.4 | 0.1 µg/mL (≈ 0.313 µM) | 0.8 µg/mL (≈ 2.51 µM) | 2.5 µg/mL (≈ 7.83 µM) | 0.4 µg/mL (≈ 1.25 µM) | 0.8 µg/mL (≈ 2.51 µM) | – |
| CCn1cc(C(=O)O)c(=O)c2c(N)c(F)c(N3CCNCC3)c(Cl)c21 | 0.79 | 6.3 µg/mL (≈ 17.1 µM) | 0.2 µg/mL (≈ 0.542 µM) | 1.6 µg/mL (≈ 4.34 µM) | 0.4 µg/mL (≈ 1.08 µM) | – | 3.1 µg/mL (≈ 8.41 µM) | 2.37 | 0.4 µg/mL (≈ 1.08 µM) | 6.3 µg/mL (≈ 17.1 µM) | 5 µg/mL (≈ 13.6 µM) | 3.1 µg/mL (≈ 8.41 µM) | 3.1 µg/mL (≈ 8.41 µM) | 0.4 µg/mL (≈ 1.08 µM) |
| CCn1cc(C(=O)O)c(=O)c2c(N)c(F)c(N3CC(C)NC(C)C3)c(Cl)c21 (stereo unspecified) | 4.18 | 12.5 µg/mL (≈ 31.5 µM) | 1.6 µg/mL (≈ 4.03 µM) | 6.3 µg/mL (≈ 15.9 µM) | 6.3 µg/mL (≈ 15.9 µM) | – | 25 µg/mL (≈ 63 µM) | 8.27 | 1.6 µg/mL (≈ 4.03 µM) | 12.5 µg/mL (≈ 31.5 µM) | 7.5 µg/mL (≈ 18.9 µM) | 25 µg/mL (≈ 63 µM) | 3.1 µg/mL (≈ 7.81 µM) | 1.6 µg/mL (≈ 4.03 µM) |
| O=C(O)c1cn(C2CC2)c2c(F)c(N3CCNCC3)c(F)c(O)c2c1=O | 0.17 | 0.8 µg/mL (≈ 2.19 µM) | 0.05 µg/mL (≈ 0.137 µM) | 0.2 µg/mL (≈ 0.547 µM) | 0.2 µg/mL (≈ 0.547 µM) | – | 1.6 µg/mL (≈ 4.38 µM) | 1.06 | 0.1 µg/mL (≈ 0.274 µM) | 1.6 µg/mL (≈ 4.38 µM) | 0.5 µg/mL (≈ 1.37 µM) | 1.6 µg/mL (≈ 4.38 µM) | 1.6 µg/mL (≈ 4.38 µM) | 0.2 µg/mL (≈ 0.547 µM) |
| CCn1cc(C(=O)O)c(=O)c2c(O)c(F)c(N3CCNC(C)C3)c(F)c21 (stereo unspecified) | – | 12.5 µg/mL (≈ 34 µM) | 0.4 µg/mL (≈ 1.09 µM) | 1.6 µg/mL (≈ 4.36 µM) | 0.8 µg/mL (≈ 2.18 µM) | – | 12.5 µg/mL (≈ 34 µM) | – | 0.4 µg/mL (≈ 1.09 µM) | 12.5 µg/mL (≈ 34 µM) | 5 µg/mL (≈ 13.6 µM) | 12.5 µg/mL (≈ 34 µM) | 6.3 µg/mL (≈ 17.1 µM) | 1.6 µg/mL (≈ 4.36 µM) |
| CCNCC1CCN(c2c(F)c(N)c3c(=O)c(C(=O)O)cn(CC)c3c2F)C1 (stereo unspecified) | 1.05 | 6.3 µg/mL (≈ 16 µM) | 0.2 µg/mL (≈ 0.507 µM) | 1.6 µg/mL (≈ 4.06 µM) | 1.6 µg/mL (≈ 4.06 µM) | – | 0.2 µg/mL (≈ 0.507 µM) | 0.17 | 0.4 µg/mL (≈ 1.01 µM) | 0.2 µg/mL (≈ 0.507 µM) | 3.8 µg/mL (≈ 9.63 µM) | 0.2 µg/mL (≈ 0.507 µM) | 0.2 µg/mL (≈ 0.507 µM) | 0.1 µg/mL (≈ 0.254 µM) |
| CCNCC1CCN(c2c(F)c(O)c3c(=O)c(C(=O)O)cn(CC)c3c2F)C1 (stereo unspecified) | 1.38 | 12.5 µg/mL (≈ 31.6 µM) | 0.4 µg/mL (≈ 1.01 µM) | 3.1 µg/mL (≈ 7.84 µM) | 0.8 µg/mL (≈ 2.02 µM) | – | 0.2 µg/mL (≈ 0.506 µM) | 0.2 | 0.4 µg/mL (≈ 1.01 µM) | 0.4 µg/mL (≈ 1.01 µM) | 2.5 µg/mL (≈ 6.32 µM) | 0.2 µg/mL (≈ 0.506 µM) | 0.4 µg/mL (≈ 1.01 µM) | 0.05 µg/mL (≈ 0.126 µM) |
| CCn1cc(C(=O)O)c(=O)c2c(O)c(F)c(N3CCNCC3)c(F)c21 | 0.8 | 1.6 µg/mL (≈ 4.53 µM) | 0.4 µg/mL (≈ 1.13 µM) | 1.6 µg/mL (≈ 4.53 µM) | 0.8 µg/mL (≈ 2.26 µM) | – | 25 µg/mL (≈ 70.8 µM) | 12.56 | 0.4 µg/mL (≈ 1.13 µM) | 25 µg/mL (≈ 70.8 µM) | 5 µg/mL (≈ 14.2 µM) | 25 µg/mL (≈ 70.8 µM) | 12.5 µg/mL (≈ 35.4 µM) | 1.6 µg/mL (≈ 4.53 µM) |
| CCn1cc(C(=O)O)c(=O)c2cc(F)c(N3CC(C)NC(C)C3)c(Cl)c21 (stereo unspecified) | 4.14 | 12.5 µg/mL (≈ 32.7 µM) | 1.6 µg/mL (≈ 4.19 µM) | 6.3 µg/mL (≈ 16.5 µM) | 3.1 µg/mL (≈ 8.12 µM) | 1.6 µg/mL (≈ 4.19 µM) | 12.5 µg/mL (≈ 32.7 µM) | 6.27 | 3.1 µg/mL (≈ 8.12 µM) | 12.5 µg/mL (≈ 32.7 µM) | 5 µg/mL (≈ 13.1 µM) | 12.5 µg/mL (≈ 32.7 µM) | 3.1 µg/mL (≈ 8.12 µM) | – |
